An excerpt weighted towards active compounds, which were near 2.9% of everything screened.
Vif inh: blocks HIV Vif function; HEK293T cells, Vif self-association by quenched fluorescence, imaging, 24 h; inhibition, % at 7.49 µM; actives 0.35% (n = 340,000); AID 602346; in the data active means inhibition above about 50%, passing the limit was not always enough
FGF22 binding: shifts melting point of recombinant human FGF22. Q9HCT0. recombinant FGF22 thermal shift, SYPRO orange fluorescence; percent of sucrose octasulfate shift, DMSO zero. activity (Tm shift, normalised), % at 9.99 µM. actives 1.5% (n = 340,000). AID 651658;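 active means mean Tm shift, scaled 0 neutral to 100 positive control, at about 1.3% or above, every replicate too, limit read from the data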
Target sequence (Q9HCT0 whole entry, looked up): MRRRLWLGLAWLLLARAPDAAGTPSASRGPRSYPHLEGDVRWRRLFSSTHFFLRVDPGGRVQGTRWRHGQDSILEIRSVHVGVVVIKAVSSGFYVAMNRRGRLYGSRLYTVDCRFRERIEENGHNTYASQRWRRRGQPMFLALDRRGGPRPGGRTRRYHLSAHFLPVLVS
Cneo AK release: Cryptococcus neoformans lysis via adenylate kinase release | C. neoformans lysis, adenylate kinase release luminescence, 4 h; normalised: neutral wells 0, clomiphene wells 100 | lysis activity, % at 15 µM | actives 0.2% (n = 360,000) | AID 651654;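 active means mean lysis activity across replicates of at least 80%, whatever share of replicates individually reach that level; inactive means mean lysis activity below 80%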
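Schedule: static 4 h at 37 °C with compound, 1 h detection; system: C. neoformans cells; benchmarks: Clomiphene as positive control; buffer or medium: fresh YPD medium; measure: luminescence rise reflecting yeast cell lysis; measured by: luminescent adenylate kinase detection reagent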
PglD DTNB: inhibitors of Campylobacter jejuni PglD acetyltransferase; inhibition, % at 12.5 µM; purified PglD enzyme, DTNB colorimetric CoA detection; AID 602405; actives 0.098% (n = 360,000); in the data active means inhibition above about 16%, passing the limit was not always enough
PGC1a acetyl inh: PGC1a acetylation modulation, inhibitor mode | U2OS PGC1a acetylation, AlphaScreen anti-acetyl-lysine; with virally co-expressed GCN5 acetyltransferase | inhibition, % at 15.6 µM | actives 0.17% (n = 350,000) | AID 651687;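 active means every replicate shows inhibition of at least 40%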;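 further: 0% = neutral control wells and 100% = positive control wells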
Ecoli rRNA inh: selective bacterial rRNA inhibition in E. coli; actives 1.6% (n = 350,000); GFP signal change (wild-type ribosome), % (test concentration not listed); E. coli WT GFP vs humanized-ribosome RFP mutants, fluorescence, 24 h; stronger effect = lower value; DMSO median 0, no signal -100;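 active means significant combined selectivity score with lowered wild-type GFP, culture density cut under 30%, mutant RFP and density less affected; inactive means any of these conditions unmet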
Active calls of the source: *; ? = inconclusive; · = no result given.

SMILES | Vif inh | FGF22 binding | Cneo AK release | PglD DTNB | PGC1a acetyl inh | Ecoli rRNA inh
C#CCN1C(=O)C(O)(c2c(C)[nH]c3ccccc23)c2ccccc21 (configuration not stated) | -5.1 | 0.6 | -0.4 | -0.6 | 2.8 | 0.3
COc1ccc(NC(=O)N[C@@H]2CC[C@@H](CCNS(=O)(=O)c3ccccc3F)O[C@H]2CO)cc1 | · | 0.1 | -1.0 | 0.7 | -11.9 | -1.3
Cc1cccc(NC(=O)CS(=O)(=O)c2cn(CC(=O)N3CCOCC3)c3ccccc23)c1 | 5.6 | 0.0 | -2.1 | 0.1 | 4.0 | 9.8
O=C(NCc1cn(-c2ccccc2)nc1-c1ccccc1)c1cccc([N+](=O)[O-])c1 | -3.5 | 43.1* | 2.0 | -2.3 | -24.2 | 0.7
Cc1ccc(-c2cc(C(=O)Nc3c(C)n(C)n(-c4ccccc4)c3=O)c3ccccc3n2)cc1 | -4.3 | 43.1* | 2.0 | -7.1 | 10.3 | 12.1
CCC(=O)N[C@H]1CC[C@H](CC(=O)NCC2CCCCC2)O[C@H]1CO | · | -0.1 | -0.2 | 0.7 | -1.9 | 2.3
Cc1csc2c(N3CCN(C(=O)Nc4ccccc4)CC3)ncnc12 | -23.3 | 0.0 | 2.5 | 8.9 | · | -27.9*
Cc1ccc(C23CC4CC(CC(C(=O)NC(C)C)(C4)C2)C3)cc1 | -1.3 | -0.1 | -2.0 | 7.3 | · | 2.3
COc1ccccc1-c1nc2c3ccccc3nc(=S)n2[nH]1 | -9.1 | -0.5 | 1.0 | -0.2 | -8.8 | -27.3*
O=C1c2cccc(OCC(=O)N3CCCc4ccccc43)c2CCN1Cc1ccc(Br)cc1 | -2.2 | · | · | · | · | ·
COc1ccc(C2c3c(ncn(CCCO)c3=N)Oc3ccc4ccccc4c32)cc1 (configuration not stated) | -0.9 | 0.0 | 0.8 | 0.2 | -29.9 | -46.8*
COc1cc(C(=O)Nc2cccc(C)n2)ccc1OCC(=O)N1CCOCC1 | -1.7 | 0.1 | 1.9 | -1.9 | -0.5 | 3.6
CNC[C@@H]1OCCCC[C@H](C)Oc2ccc(NS(=O)(=O)c3ccc(C)cc3)cc2C(=O)N([C@H](C)CO)C[C@H]1C | · | 0.0 | 43.4 | -5.0 | -35.8 | 5.7
CCCN1CNC(=S)N(c2ccccc2C)C1 | -4.9 | 43.0* | · | · | · | 11.2
O=C(Cn1nc(C(F)F)cc1C(F)F)NNC(=S)Nc1ccc(F)cc1 | 9.9 | · | 1.1 | -3.3 | -8.9 | ·
CC(=O)c1cccc(NC(=S)NCCC2=CCCCC2)c1 | 4.2 | · | · | · | 2.6 | ·
O=C(Cc1ccc(Cl)cc1)NCC(=O)N1CCC2(CC1)NCCc1[nH]cnc12 | -5.4 | 43.3* | -10.6 | -1.1 | -7.9 | 2.5
C[C@H](NC(=O)C[C@@H]1CC[C@H](NC(=O)C2CC2)[C@@H](CO)O1)c1ccccc1 | · | -0.2 | -2.3 | 2.8 | 1.6 | 0.9
CC(C)(C)[S@@](=O)N1Cc2cc(C(=O)NCc3ccc4c(c3)OCO4)nc(-c3cccc(-c4ccncc4)c3)c2[C@H]1CCO | · | 0.0 | 2.3 | 7.6 | 15.2 | -2.0
Cc1ccc(N(CC(=O)NCc2ccc3c(c2)OCO3)C(=O)c2csnn2)cc1 | 10.3 | 0.0 | 1.9 | -1.7 | -24.8 | 0.8
CCOC(=O)C1=CCN(S(=O)(=O)c2cccc(Cl)c2)C1c1ccc(C)cc1 (configuration not stated) | 16.4 | 0.4 | -0.7 | 2.2 | -13.7 | -9.2
O=C(C#Cc1cccc([N+](=O)[O-])c1)c1ccccc1 | 0.5 | · | -3.4 | -1.8 | 16.8 | ·
C[C@H]1CN([C@@H](C)CO)S(=O)(=O)c2ccc(C#CC3CCCCC3)cc2O[C@@H]1CN(C)Cc1cccnc1 | · | 0.1 | -14.9 | -0.1 | 63.9* | ·
Cc1ccccc1CSCC(=O)Nc1ccccc1F | 0.9 | 0.5 | -2.5 | 2.0 | -19.3 | -24.8*
Fc1cnc(Cl)nc1N1CCN(c2ccccc2)CC1 | 8.4 | 0.4 | · | · | · | -22.5*
SMILES | Vif inh | FGF22 binding | Cneo AK release | PglD DTNB | PGC1a acetyl inh | Ecoli rRNA inh
CCc1cc(-c2[nH]ncc2-c2ccc3c(c2)OCO3)c(O)cc1O | -12.1 | · | -1.3 | -1.6 | 35.5 | ·
O=C(C[C@@H]1C=C[C@@H](NC(=O)c2ccncc2)[C@H](CO)O1)Nc1ccccc1 | · | · | · | · | 5.1 | 2.0
CCN1C(=O)c2cccc3c(S(=O)(=O)Nc4ccccc4)ccc1c23 | ? | · | 0.9 | 1.2 | -24.0 | ·
Cc1cc(C(=O)Nc2cccc3c2O[C@H](CN(C)C(=O)Nc2ccc(F)cc2)[C@H](C)CN([C@H](C)CO)C3=O)n(C)n1 | · | -0.1 | -0.6 | -2.4 | -1.9 | -0.6
CC1C(=O)N(Cc2cn(CCC3OCCCO3)nn2)CCS(=O)(=O)N1Cc1ccc(-c2ccc(Cl)cc2)cc1 (configuration not stated) | -0.1 | 44.2* | 0.9 | -2.1 | -3.0 | 4.5
Cc1ccc(NC(=O)C2CCCN2C(=O)NC2CCCCC2)cc1F (configuration not stated) | 1.2 | 43.0* | -1.5 | 0.4 | · | 4.9
O=C(Cc1ccc(F)cc1)NC1CCSC1=O (configuration not stated) | 4.3 | 43.0* | · | · | 13.0 | 15.6
O=C(Cn1nc(-c2ccccc2)ccc1=O)Nc1ccc(NC(=O)c2ccccn2)cc1 | -1.9 | 43.8* | -0.5 | 0.0 | · | 8.8
C[C@@H]1CN([C@@H](C)CO)C(=O)Cc2cc(NS(C)(=O)=O)ccc2O[C@H]1CN(C)S(=O)(=O)c1ccccc1 | · | -0.5 | 5.3 | 0.6 | 1.7 | 3.6
COc1cc(NC(=O)COc2ccccc2)ccc1NC(=O)c1ccco1 | 66.2* | 0.2 | 3.0 | -0.9 | 1.0 | 4.0
CO/N=C/C(C#N)=C/c1cc(C(=O)c2ccc(F)cc2)cn1C | 12.3 | 43.0* | · | · | -10.3 | 12.0
O=C(NCc1ccccc1)C(c1ccccc1)N(C(=O)c1csnn1)c1ccccc1 (configuration not stated) | 16.4 | 42.9* | 0.7 | 3.6 | · | ·
OC[C@H]1[C@H](c2ccc(-c3ccccc3)cc2)[C@H]2CN(Cc3ccccn3)CCCCN21 | · | -0.4 | 53.2 | 8.5 | -6.2 | -6.4
O=[N+]([O-])c1cccc(/C=N/Nc2nc(NCc3ccccc3)nc(N3CCOCC3)n2)c1O | -7.0 | 43.7* | · | · | · | 6.4
COc1cc(/C=N/NC(=O)c2cccc([N+](=O)[O-])c2)ccc1OC(=O)c1ccco1 | 0.2 | 42.9* | · | · | 5.5 | 6.9
COc1ccc(N2CCN(c3ccc(N4C(=O)CC(C)C4=O)cc3[N+](=O)[O-])CC2)cc1 (configuration not stated) | -3.1 | 0.7 | -4.8 | -3.2 | -3.0 | -28.9*
COC(=O)C1=C(C)N(Cc2ccccc2)C(=S)N[C@H]1c1cccc(F)c1 | 3.2 | 0.0 | 180.1* | -2.9 | · | -34.3
Clc1nc(NCCN2CCOCC2)nc(NCc2ccccc2)n1 | 15.3 | 43.7* | · | · | 2.1 | ·
Cc1ccc(S(=O)(=O)/N=C(/Nc2c(C)cccc2C)c2ccccc2)cc1 | 2.7 | 0.1 | 0.0 | -1.5 | -9.8 | -35.7*
CO[C@H]1CN(C)C(=O)c2cc(C#N)ccc2OC[C@@H]2O[C@H](CC[C@H]2OC)CCN(C)C(=O)[C@@H]1C | · | -0.1 | 6.2 | -4.5 | -2.6 | 6.3
COc1cc(CC(=O)NCC2COc3ccccc3O2)cc(OC)c1OC (configuration not stated) | -3.6 | 42.3 | · | · | -11.4 | 9.8

Screening results as filed in PubChem BioAssay.
